Measurements as given in ChEMBL document CHEMBL4689842, “EUbOPEN Chemogenomics Library wave 1” (2021).

Tests used:
Assay type in all cases: toxicity, cell-based
Fibroblast = experiment: Incucyte cell viability with human fibroblast; settings: 10 µM, compound concentration 10 uM; also: filed as whole numbers so only -1 and 0 and 1 occur
U2OS [1] = experiment: Multiplex assay against U2OS; settings: human
In short: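 Imaging took place on a CQ1 microscope at 37°C and 5% CO2 once compound had been added to live cells stained at seeding with Hoechst33342, BioTracker Green Microtubule Cytoskeleton Dye, MitoTracker Red and Annexin V Alexa Fluor 680. CellPathfinder machine-learning gating classed cells as Hoechst high-intensity objects or normal cells, classed normal cells as having healthy, pyknosed or fragmented nuclei, and classed pyknosed cells as mitotic or apoptotic. Tubulin, mitochondrial-mass and membrane-permeability phenotypes are per cents of the healthy-nucleus cells.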

U2OS [2] = experiment: Incucyte cell viability with U2OS; settings: human, 10 µM, compound concentration 10 uM; also: filed as whole numbers so only -1 and 0 and 1 occur
HEK-293T = experiment: Incucyte cell viability with HEK293T; settings: human, 10 µM, compound concentration 10 uM; also: filed as whole numbers so only -1 and 0 and 1 occur
[3] = 0 h, replicate number 1, timepoint 0 hours
[4] = 24 h, replicate number 1, timepoint 24 hours
[5] = 12 h, 1 µM, compound concentration 1 uM, replicate 1
[6] = 12 h, 1 µM, compound concentration 1 uM, replicate 2
[7] = 12 h, 10 µM, compound concentration 10 uM, replicate 1
[8] = 12 h, 10 µM, compound concentration 10 uM, replicate 2
[9] = 24 h, 1 µM, compound concentration 1 uM, replicate 1
[10] = 24 h, 1 µM, compound concentration 1 uM, replicate 2
[11] = 24 h, 10 µM, compound concentration 10 uM, replicate 1
[12] = 24 h, 10 µM, compound concentration 10 uM, replicate 2
[13] = 48 h, 1 µM, compound concentration 1 uM, replicate 1
[14] = 48 h, 1 µM, compound concentration 1 uM, replicate 2
[15] = 48 h, 10 µM, compound concentration 10 uM, replicate 1
[16] = 48 h, 10 µM, compound concentration 10 uM, replicate 2

Cc1ccc(S(=O)(=O)NC2c3ccccc3Oc3ccccc32)cc1
Growth Rate (Fibroblast; [3]): 0
Growth Rate (Fibroblast; [4]): 1
Population Apoptotic (%) (U2OS [1]; [5]): 47%
Population Fragmented Nuclei (%) (U2OS [1]; [5]): 11%
Population Healthy Nuclei (%) (U2OS [1]; [5]): 77%
Population Hoechst High Intensity Objects (%) (U2OS [1]; [5]): 5%
Population Membrane Permeable-Phenotype (%) (U2OS [1]; [5]): 6%
Population Mitochondria Different-Phenotype (%) (U2OS [1]; [5]): 5%
Population Mitotic Cells (%) (U2OS [1]; [5]): 52%
Population Normal (%) (U2OS [1]; [5]): 94%
Population Pyknosed Nuclei (%) (U2OS [1]; [5]): 10%
Population Tubulin-Different-Phenotype (%) (U2OS [1]; [5]): 5%
Total Cell Count (U2OS [1]; [5]): 216
Population Apoptotic (%) (U2OS [1]; [6]): 0%
Population Fragmented Nuclei (%) (U2OS [1]; [6]): 10%
Population Healthy Nuclei (%) (U2OS [1]; [6]): 76%
Population Hoechst High Intensity Objects (%) (U2OS [1]; [6]): 4%
Population Membrane Permeable-Phenotype (%) (U2OS [1]; [6]): 0%
Population Mitochondria Different-Phenotype (%) (U2OS [1]; [6]): 16%
Population Mitotic Cells (%) (U2OS [1]; [6]): 100%
Population Normal (%) (U2OS [1]; [6]): 95%
Population Pyknosed Nuclei (%) (U2OS [1]; [6]): 12%
Population Tubulin-Different-Phenotype (%) (U2OS [1]; [6]): 2%
Total Cell Count (U2OS [1]; [6]): 49
Population Apoptotic (%) (U2OS [1]; [7]): 71%
Population Fragmented Nuclei (%) (U2OS [1]; [7]): 84%
Population Healthy Nuclei (%) (U2OS [1]; [7]): 12%
Population Hoechst High Intensity Objects (%) (U2OS [1]; [7]): 7%
Population Membrane Permeable-Phenotype (%) (U2OS [1]; [7]): 71%
Population Mitochondria Different-Phenotype (%) (U2OS [1]; [7]): 28%
Population Mitotic Cells (%) (U2OS [1]; [7]): 28%
Population Normal (%) (U2OS [1]; [7]): 92%
Population Pyknosed Nuclei (%) (U2OS [1]; [7]): 2%
Population Tubulin-Different-Phenotype (%) (U2OS [1]; [7]): 68%
Total Cell Count (U2OS [1]; [7]): 507
Population Apoptotic (%) (U2OS [1]; [8]): 95%
Population Fragmented Nuclei (%) (U2OS [1]; [8]): 42%
Population Healthy Nuclei (%) (U2OS [1]; [8]): 34%
Population Hoechst High Intensity Objects (%) (U2OS [1]; [8]): 6%
Population Membrane Permeable-Phenotype (%) (U2OS [1]; [8]): 44%
Population Mitochondria Different-Phenotype (%) (U2OS [1]; [8]): 0%
Population Mitotic Cells (%) (U2OS [1]; [8]): 4%
Population Normal (%) (U2OS [1]; [8]): 93%
Population Pyknosed Nuclei (%) (U2OS [1]; [8]): 23%
Population Tubulin-Different-Phenotype (%) (U2OS [1]; [8]): 50%
Total Cell Count (U2OS [1]; [8]): 106
Population Apoptotic (%) (U2OS [1]; [9]): 59%
Population Fragmented Nuclei (%) (U2OS [1]; [9]): 57%
Population Healthy Nuclei (%) (U2OS [1]; [9]): 25%
Population Hoechst High Intensity Objects (%) (U2OS [1]; [9]): 0%
Population Membrane Permeable-Phenotype (%) (U2OS [1]; [9]): 11%
Population Mitochondria Different-Phenotype (%) (U2OS [1]; [9]): 17%
Population Mitotic Cells (%) (U2OS [1]; [9]): 40%
Population Normal (%) (U2OS [1]; [9]): 100%
Population Pyknosed Nuclei (%) (U2OS [1]; [9]): 16%
Population Tubulin-Different-Phenotype (%) (U2OS [1]; [9]): 5%
Total Cell Count (U2OS [1]; [9]): 132
Population Apoptotic (%) (U2OS [1]; [10]): 25%
Population Fragmented Nuclei (%) (U2OS [1]; [10]): 5%
Population Healthy Nuclei (%) (U2OS [1]; [10]): 88%
Population Hoechst High Intensity Objects (%) (U2OS [1]; [10]): 7%
Population Membrane Permeable-Phenotype (%) (U2OS [1]; [10]): 7%
Population Mitochondria Different-Phenotype (%) (U2OS [1]; [10]): 15%
Population Mitotic Cells (%) (U2OS [1]; [10]): 75%
Population Normal (%) (U2OS [1]; [10]): 92%
Population Pyknosed Nuclei (%) (U2OS [1]; [10]): 6%
Population Tubulin-Different-Phenotype (%) (U2OS [1]; [10]): 13%
Total Cell Count (U2OS [1]; [10]): 65
Population Apoptotic (%) (U2OS [1]; [11]): 71%
Population Fragmented Nuclei (%) (U2OS [1]; [11]): 69%
Population Healthy Nuclei (%) (U2OS [1]; [11]): 27%
Population Hoechst High Intensity Objects (%) (U2OS [1]; [11]): 6%
Population Membrane Permeable-Phenotype (%) (U2OS [1]; [11]): 34%
Population Mitochondria Different-Phenotype (%) (U2OS [1]; [11]): 18%
Population Mitotic Cells (%) (U2OS [1]; [11]): 28%
Population Normal (%) (U2OS [1]; [11]): 93%
Population Pyknosed Nuclei (%) (U2OS [1]; [11]): 2%
Population Tubulin-Different-Phenotype (%) (U2OS [1]; [11]): 19%
Total Cell Count (U2OS [1]; [11]): 321
Population Apoptotic (%) (U2OS [1]; [12]): 100%
Population Fragmented Nuclei (%) (U2OS [1]; [12]): 10%
Population Healthy Nuclei (%) (U2OS [1]; [12]): 68%
Population Hoechst High Intensity Objects (%) (U2OS [1]; [12]): 4%
Population Membrane Permeable-Phenotype (%) (U2OS [1]; [12]): 20%
Population Mitochondria Different-Phenotype (%) (U2OS [1]; [12]): 14%
Population Mitotic Cells (%) (U2OS [1]; [12]): 0%
Population Normal (%) (U2OS [1]; [12]): 95%
Population Pyknosed Nuclei (%) (U2OS [1]; [12]): 21%
Population Tubulin-Different-Phenotype (%) (U2OS [1]; [12]): 43%
Total Cell Count (U2OS [1]; [12]): 84
Population Apoptotic (%) (U2OS [1]; [13]): 50%
Population Fragmented Nuclei (%) (U2OS [1]; [13]): 8%
Population Healthy Nuclei (%) (U2OS [1]; [13]): 85%
Population Membrane Permeable-Phenotype (%) (U2OS [1]; [13]): 0%
Population Mitochondria Different-Phenotype (%) (U2OS [1]; [13]): 7%
Population Mitotic Cells (%) (U2OS [1]; [13]): 50%
Population Pyknosed Nuclei (%) (U2OS [1]; [13]): 6%
Population Tubulin-Different-Phenotype (%) (U2OS [1]; [13]): 3%
Total Cell Count (U2OS [1]; [13]): 429
Population Apoptotic (%) (U2OS [1]; [14]): 25%
Population Fragmented Nuclei (%) (U2OS [1]; [14]): 5%
Population Healthy Nuclei (%) (U2OS [1]; [14]): 90%
Population Hoechst High Intensity Objects (%) (U2OS [1]; [14]): 2%
Population Membrane Permeable-Phenotype (%) (U2OS [1]; [14]): 10%
Population Mitochondria Different-Phenotype (%) (U2OS [1]; [14]): 18%
Population Mitotic Cells (%) (U2OS [1]; [14]): 75%
Population Normal (%) (U2OS [1]; [14]): 97%
Population Pyknosed Nuclei (%) (U2OS [1]; [14]): 4%
Population Tubulin-Different-Phenotype (%) (U2OS [1]; [14]): 10%
Total Cell Count (U2OS [1]; [14]): 93
Population Apoptotic (%) (U2OS [1]; [15]): 44%
Population Fragmented Nuclei (%) (U2OS [1]; [15]): 11%
Population Healthy Nuclei (%) (U2OS [1]; [15]): 82%
Population Hoechst High Intensity Objects (%) (U2OS [1]; [15]): 3%
Population Membrane Permeable-Phenotype (%) (U2OS [1]; [15]): 3%
Population Mitochondria Different-Phenotype (%) (U2OS [1]; [15]): 12%
Population Mitotic Cells (%) (U2OS [1]; [15]): 55%
Population Normal (%) (U2OS [1]; [15]): 96%
Population Pyknosed Nuclei (%) (U2OS [1]; [15]): 6%
Population Tubulin-Different-Phenotype (%) (U2OS [1]; [15]): 12%
Total Cell Count (U2OS [1]; [15]): 155
Population Apoptotic (%) (U2OS [1]; [16]): 75%
Population Fragmented Nuclei (%) (U2OS [1]; [16]): 7%
Population Healthy Nuclei (%) (U2OS [1]; [16]): 84%
Population Hoechst High Intensity Objects (%) (U2OS [1]; [16]): 4%
Population Membrane Permeable-Phenotype (%) (U2OS [1]; [16]): 17%
Population Mitochondria Different-Phenotype (%) (U2OS [1]; [16]): 14%
Population Mitotic Cells (%) (U2OS [1]; [16]): 25%
Population Normal (%) (U2OS [1]; [16]): 95%
Population Pyknosed Nuclei (%) (U2OS [1]; [16]): 7%
Population Tubulin-Different-Phenotype (%) (U2OS [1]; [16]): 37%
Total Cell Count (U2OS [1]; [16]): 109
Growth Rate (U2OS [2]; [3]): 0
Growth Rate (U2OS [2]; 18 h, replicate number 2, timepoint 18 hours): 1
Growth Rate (U2OS [2]; [4]): 1
Growth Rate (U2OS [2]; 24 h, replicate number 2, timepoint 24 hours): 0
Growth Rate (HEK-293T; [3]): 0
Growth Rate (HEK-293T; 12 h, replicate number 1, timepoint 12 hours): 1
Growth Rate (HEK-293T; 18 h, replicate number 1, timepoint 18 hours): 1
Growth Rate (HEK-293T; [4]): 0
